ChEMBL document CHEMBL2069278, “Novel substituted benzothiophene and thienothiophene carboxanilides and quinolones: synthesis, photochemical synthesis, DNA-binding properties, antitumor evaluation and 3D-derived QSAR analysis” (J Med Chem, 2012)
The source made the active and inactive calls. The rule behind the calls is not given here.

Tests used:
[1] = test system: Nucleic Acid; assay: Binding affinity to calf thymus DNA assessed as change in melting temperature at drug/base pair ratio of 0.5 by UV-visible spectrophotometric analysis; type: nucleic-acid assay; conditions: Bos taurus
Method in brief: (§1)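 Melting: 20 μM CT-DNA or poly(dAdT)2 alone or with compound (drug/base pair ratio 0.01−0.5) in BPE buffer (6 mM Na2HPO4, 2 mM NaH2PO4, 1 mM EDTA, pH 7.1); A260 read each minute from 20 to 100 °C at 1 °C/min; Tm from midpoint of hyperchromic transition (first-derivative plots); ΔTm = Tm[drug+DNA] − Tm[DNA alone].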

[2] = test system: Nucleic Acid; assay: Binding affinity to calf thymus DNA assessed as DNA intercalation at 50 uM by circular dichroism spectra analysis; type: nucleic-acid assay; conditions: Bos taurus
Method in brief: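 CD: 50 μM compound with 200 μM CT-DNA in BPE buffer, alone or plus 10 or 100 mM NaCl; spectra 480–230 nm, 10 mm quartz cell, 20 °C; compound without DNA as control for intrinsic CD.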

[3] = target: T1, DNA topoisomerase 1 (Homo sapiens) (UniProt P11387); assay: Inhibition of human topoisomerase 1-mediated supercoiled pUC19 plasmid DNA relaxation at 50 uM incubated for 45 mins followed by enzyme addition measured after 30 mins by agarose gel electrophoresis
T1 sequence (whole entry): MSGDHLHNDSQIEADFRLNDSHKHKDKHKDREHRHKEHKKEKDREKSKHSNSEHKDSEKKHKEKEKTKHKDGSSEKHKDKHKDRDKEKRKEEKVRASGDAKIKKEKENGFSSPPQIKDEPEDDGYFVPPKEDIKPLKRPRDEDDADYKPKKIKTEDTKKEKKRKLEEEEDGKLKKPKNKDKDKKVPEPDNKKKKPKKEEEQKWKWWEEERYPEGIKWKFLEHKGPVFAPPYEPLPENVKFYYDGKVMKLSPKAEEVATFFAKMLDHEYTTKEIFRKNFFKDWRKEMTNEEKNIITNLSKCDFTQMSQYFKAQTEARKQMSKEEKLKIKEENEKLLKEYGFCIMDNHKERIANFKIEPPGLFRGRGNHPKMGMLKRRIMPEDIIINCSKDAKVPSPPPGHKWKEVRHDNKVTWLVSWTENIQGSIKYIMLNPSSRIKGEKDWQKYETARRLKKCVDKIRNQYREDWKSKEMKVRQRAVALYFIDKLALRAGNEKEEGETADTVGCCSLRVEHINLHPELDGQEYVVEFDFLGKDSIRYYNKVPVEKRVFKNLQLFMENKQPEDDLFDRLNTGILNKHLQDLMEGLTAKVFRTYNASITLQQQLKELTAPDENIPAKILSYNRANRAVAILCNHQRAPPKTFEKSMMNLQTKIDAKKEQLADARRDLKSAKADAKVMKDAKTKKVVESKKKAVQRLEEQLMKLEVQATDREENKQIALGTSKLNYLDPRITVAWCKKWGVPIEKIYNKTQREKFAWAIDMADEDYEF
Method in brief: (§2)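 Graded compound concentrations preincubated with supercoiled pUC19, then 4 units human topoisomerase I, 37 °C for 45 min in relaxation buffer; stopped with 0.25% SDS and 250 μg/mL proteinase K, 30 min at 50 °C; 1% agarose gel without ethidium bromide, 2 h at 120 V in TBE, then stained with ethidium bromide.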

[4] = test system: Nucleic Acid; assay: Binding affinity to radiolabeled Pvu2 DNA after 15 mins by Dnase1 footprinting assay; type: nucleic-acid assay
Method in brief: (§3)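 265 bp EcoRI/PvuII pBluescript fragment, 3′-end labeled with α-[32P]dATP by Klenow. Compounds at increasing concentrations pre-equilibrated with DNA 15 min at 37 °C, then DNase I (final 0.002 unit/mL) in 20 mM NaCl, 2 mM MgCl2, 2 mM MnCl2, pH 7.3, 4 min digestion; products resolved on denaturing 8% polyacrylamide/8 M urea gel, G-track for base positions.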

[5] = test system: MCF7; assay: Cytotoxicity against human MCF7 cells after 72 hrs by MTT assay; type: functional, cell-based; conditions: MCF7, 72 h
Method in brief: (§4)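 Cells seeded on day 0 at 1 × 10^4 to 3 × 10^4 cells/mL (adherent lines in DMEM, MOLT-4 in suspension in RPMI, 10% FBS, 37 °C, 5% CO2); 10-fold dilutions 10−8–10−4 M for 72 h; MTT, OD 570 nm; percentage growth versus time-zero and control; IC50 by linear regression; quadruplicate, at least two experiments.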

[6] = test system: Nucleic Acid; assay: Binding affinity to AT rich site of Pvu2 DNA by densitometric analysis; type: nucleic-acid assay; method in brief: as §3
[7] = test system: SW-620; assay: Cytotoxicity against human SW620 cells after 72 hrs by MTT assay; type: functional, cell-based; conditions: SW-620, 72 h; method in brief: as §4
[8] = test system: NCI-H460; assay: Cytotoxicity against human H460 cells after 72 hrs by MTT assay; type: functional, cell-based; conditions: NCI-H460, 72 h; method in brief: as §4
[9] = target: DNA topoisomerase 2-alpha (Homo sapiens) (UniProt P11388); assay: Inhibition of human topoisomerase 2-mediated DNA cleavage at 50 uM incubated for 45 mins followed by enzyme addition measured after 30 mins by agarose gel electrophoresis
Method in brief: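 Compounds (50 μM) incubated with 350 ng supercoiled pUC19 before topoisomerase II addition; gel quantified for percentage poisoning normalized to etoposide at the same concentration.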

[10] = test system: Nucleic Acid; assay: Binding affinity to calf thymus DNA assessed as change in melting temperature at drug/base pair ratio of 0.25 by UV-visible spectrophotometric analysis; type: nucleic-acid assay; conditions: Bos taurus; method in brief: as §1
[11] = test system: MOLT-4; assay: Cytotoxicity against human MOLT4 cells after 72 hrs by MTT assay; type: functional, cell-based; conditions: MOLT-4, 72 h; method in brief: as §4
[12] = test system: HCT-116; assay: Cytotoxicity against human HCT116 cells after 72 hrs by MTT assay; type: functional, cell-based; conditions: HCT-116, 72 h; method in brief: as §4
[13] = test system: HCT-116; assay: Induction of cell cycle arrest in human HCT116 cells assessed as accumulation at G2/M phase after 24 to 48 hrs by propidium iodide based flow cytometry; type: functional
Method in brief: (§5)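 HCT116 cells (2 × 10^5 per well) treated after 24 h with 1 or 5 μM for 24 and 48 h; floating and attached cells pooled, fixed in 70% ethanol, stained with 50 μg/mL propidium iodide plus RNase A; 20 000 events by flow cytometry; phase percentages from DNA histograms; duplicate, repeated at least twice.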

[14] = test system: HCT-116; assay: Induction of cell cycle arrest in human HCT116 cells assessed as accumulation at G1 phase at 1 to 5 uM by propidium iodide based flow cytometry; type: functional; conditions: TDE = time-dependent effect; method in brief: as §5
[15] = test system: HCT-116; assay: Induction of cell cycle arrest in human HCT116 cells assessed as accumulation at G2/M phase at 1 to 5 uM by propidium iodide based flow cytometry; type: functional; conditions: TDE = time-dependent effect; method in brief: as §5
[16] = test system: HCT-116; assay: Induction of cell cycle arrest in human HCT116 cells assessed as accumulation at G1 phase after 24 to 48 hrs by propidium iodide based flow cytometry; type: functional; method in brief: as §5
[17] = test system: Nucleic Acid; assay: Binding affinity to calf thymus DNA assessed as change in melting temperature at drug/base pair ratio of 0.1 by UV-visible spectrophotometric analysis; type: nucleic-acid assay; conditions: Bos taurus; method in brief: as §1
[18] = test system: Nucleic Acid; assay: Binding affinity to calf thymus DNA assessed as change in melting temperature at drug/base pair ratio of 0.01 by UV-visible spectrophotometric analysis; type: nucleic-acid assay; conditions: Bos taurus; method in brief: as §1
[19] = target: T1, DNA topoisomerase 1 (Homo sapiens); assay: Inhibition of human topoisomerase 1-mediated supercoiled pUC19 plasmid DNA relaxation at 0.5 to 2 uM incubated for 45 mins followed by enzyme addition measured after 30 mins by agarose gel electrophoresis; method in brief: as §2
[20] = test system: Nucleic Acid; assay: Binding affinity to calf thymus DNA assessed as change in melting temperature at drug/base pair ratio of 0.025 by UV-visible spectrophotometric analysis; type: nucleic-acid assay; conditions: Bos taurus; method in brief: as §1
[21] = target: T1, DNA topoisomerase 1 (Homo sapiens); assay: Inhibition of human topoisomerase 1-mediated DNA cleavage at 10 uM incubated for 45 mins followed by enzyme addition measured after 30 mins by agarose gel electrophoresis
Method in brief: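 Topo I cleavage run like the relaxation assay (pUC19, 4 units human topoisomerase I, 37 °C, 45 min; SDS/proteinase K stop), but samples run on 1% agarose gel containing ethidium bromide; camptothecin 20 μM as poisoning control.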

[22] = test system: HCT-116; assay: Induction of cell cycle arrest in human HCT116 cells assessed as accumulation at G1 phase at 5 uM after 24 to 48 hrs by propidium iodide based flow cytometry; type: functional; method in brief: as §5
[23] = target: T1, DNA topoisomerase 1 (Homo sapiens); assay: Inhibition of human topoisomerase 1-mediated supercoiled pUC19 plasmid DNA relaxation at 10 uM incubated for 45 mins followed by enzyme addition measured after 30 mins by agarose gel electrophoresis; method in brief: as §2

DNA topoisomerase 2-alpha (Homo sapiens), sequence (P11388 whole entry): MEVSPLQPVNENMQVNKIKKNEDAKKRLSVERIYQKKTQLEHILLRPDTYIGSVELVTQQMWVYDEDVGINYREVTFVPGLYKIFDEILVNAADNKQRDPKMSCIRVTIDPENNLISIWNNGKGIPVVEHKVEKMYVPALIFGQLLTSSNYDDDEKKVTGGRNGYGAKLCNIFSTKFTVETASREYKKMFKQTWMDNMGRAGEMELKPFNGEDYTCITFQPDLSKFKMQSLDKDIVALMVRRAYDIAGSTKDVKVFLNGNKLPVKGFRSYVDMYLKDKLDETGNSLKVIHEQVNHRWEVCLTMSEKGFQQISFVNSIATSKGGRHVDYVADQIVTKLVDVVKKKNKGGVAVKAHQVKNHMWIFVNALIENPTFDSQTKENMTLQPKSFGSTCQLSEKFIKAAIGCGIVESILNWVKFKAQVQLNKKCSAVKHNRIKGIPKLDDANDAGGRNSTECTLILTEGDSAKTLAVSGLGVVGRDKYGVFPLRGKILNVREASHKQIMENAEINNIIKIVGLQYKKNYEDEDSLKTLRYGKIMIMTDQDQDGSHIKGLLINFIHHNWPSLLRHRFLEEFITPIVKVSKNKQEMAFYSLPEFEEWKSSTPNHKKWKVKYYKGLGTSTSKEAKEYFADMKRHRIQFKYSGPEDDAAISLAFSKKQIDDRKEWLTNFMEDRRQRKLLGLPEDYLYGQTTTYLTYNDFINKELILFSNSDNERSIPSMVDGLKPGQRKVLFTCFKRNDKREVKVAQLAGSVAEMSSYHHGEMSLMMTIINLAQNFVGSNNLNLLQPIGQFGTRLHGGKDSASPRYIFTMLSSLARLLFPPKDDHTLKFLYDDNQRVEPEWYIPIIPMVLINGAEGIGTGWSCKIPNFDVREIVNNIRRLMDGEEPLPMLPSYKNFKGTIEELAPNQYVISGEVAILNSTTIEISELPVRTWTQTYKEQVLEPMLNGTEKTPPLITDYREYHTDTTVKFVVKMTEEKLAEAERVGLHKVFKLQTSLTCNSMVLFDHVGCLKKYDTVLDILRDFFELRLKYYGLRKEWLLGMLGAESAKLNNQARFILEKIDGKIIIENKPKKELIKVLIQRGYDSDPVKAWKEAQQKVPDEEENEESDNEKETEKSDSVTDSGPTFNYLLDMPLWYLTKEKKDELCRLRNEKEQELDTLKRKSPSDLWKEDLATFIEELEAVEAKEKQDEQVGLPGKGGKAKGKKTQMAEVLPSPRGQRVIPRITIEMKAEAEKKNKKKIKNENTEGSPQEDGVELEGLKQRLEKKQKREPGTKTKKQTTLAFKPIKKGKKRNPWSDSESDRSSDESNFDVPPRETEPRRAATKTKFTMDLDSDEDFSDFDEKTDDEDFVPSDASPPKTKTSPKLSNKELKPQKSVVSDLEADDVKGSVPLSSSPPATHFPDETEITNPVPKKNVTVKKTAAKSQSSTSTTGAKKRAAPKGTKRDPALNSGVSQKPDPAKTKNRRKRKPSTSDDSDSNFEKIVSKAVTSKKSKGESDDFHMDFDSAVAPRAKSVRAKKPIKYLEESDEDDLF

Row | SMILES | ΔTm [1] [°C] | Activity [2] | Activity [4] | Activity [6] | inhibition [9] | ΔTm [10] [°C] | ΔTm [17] [°C] | ΔTm [18] [°C] | inhibition [19] | ΔTm [20] [°C] | IC50 [5] [nM] | IC50 [7] [nM] | IC50 [8] [nM] | IC50 [11] [nM] | IC50 [12] [nM] | Activity [13] | Activity [14] | Activity [15] | Activity [16] | also measured
1 | O=C(Nc1ccccc1)c1sc2cc(C3=NCCN3)ccc2c1Cl | 3.8 | inactive | Active | inactive | Active | 3 | – | – | – | – | 2000 | 1300 | 1400 | 2000 | 2800 | – | – | – | – | inhibition [3]: Active
2 | O=C(Nc1ccc(C2=NCCN2)cc1)c1sc2ccccc2c1Cl | 6.8 | inactive | Active | inactive | Active | 5 | – | – | – | – | 1600 | 1200 | 1000 | 2100 | 1800 | Dose-dependent effect | tde | tde | Dose-dependent effect | Activity [22]: Active; inhibition [23]: Active
3 | O=c1[nH]c2ccc(C3=NCCN3)cc2c2c1sc1cc(C3=NCCN3)ccc12 | – | – | Active | inactive | Active | 22.4 | 15.7 | 0 | Active | 0 | ≥ 10000 | ≥ 10000 | ≥ 10000 | 3000 | ≥ 10000 | – | – | – | – | –

Now from value to molecule, other results behind:

Row | ΔTm [1] [°C] | Activity [2] | Activity [4] | Activity [6] | inhibition [9] | ΔTm [10] [°C] | ΔTm [17] [°C] | ΔTm [18] [°C] | inhibition [19] | ΔTm [20] [°C] | SMILES | IC50 [5] [nM] | IC50 [7] [nM] | IC50 [8] [nM] | IC50 [11] [nM] | IC50 [12] [nM] | Activity [13] | Activity [14] | Activity [15] | Activity [16] | also measured
4 | – | – | Active | inactive | Active | 18 | 4.9 | 0 | Active | 0.9 | O=c1[nH]c2ccc(C3=NCCN3)cc2c2c1sc1ccccc12 | 1400 | 700 | 1600 | 800 | 900 | Dose-dependent effect | tde | tde | Dose-dependent effect | –
5 | 14.6 | – | Active | inactive | Active | 11 | – | – | Active | – | O=c1[nH]c2ccccc2c2c1sc1cc(C3=NCCN3)ccc12 | 1500 | 1200 | 1200 | 800 | 1300 | – | – | – | – | inhibition [21]: Active
6 | 15.6 | – | Active | inactive | inactive | 10.7 | – | – | Active | – | Cn1c(=O)c2sc3ccccc3c2c2cc(C3=NCCN3)ccc21 | 1300 | 200 | 600 | 400 | 400 | Dose-dependent effect | tde | tde | Dose-dependent effect | –
